Here are results for 16 compounds from ChEMBL document CHEMBL1131102, “A new series of highly potent growth hormone-releasing peptides derived from ipamorelin” (J Med Chem, 1998).

“And” between values parts separate entries of the source, which are not always exact repeats. Equal values may be shown once. Non-standard residues stand in square brackets, D forms with d. Residues, ends and D or L forms follow the SMILES beside them. d2Nal = N[C@H](Cc1ccc2ccccc2c1)C(=O)O; 3Amb = NCc1cccc(C(=O)O)c1; Aib = CC(C)(N)C(=O)O Some results are limits rather than exact numbers.

The species entered for data set [1] is Rattus norvegicus. Kind of data set: Tested in vitro for GH-releasing potency against rat pituitary cells. It is filed as functional. As to conditions: Pituitary gland cell. The gist of the method:
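Rat pituitaries were trypsin-dispersed into single cells and cultured 3 days, then washed and stimulated 15 min with secretagogue. Supernatant GH was measured by rat GH SPA. EC50 came from a Hill fit of release above basal; Emax as % of GHRP-6 maximum. Mean ± SEM of 1–5 experiments.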

Data set [2] deals with Rattus norvegicus. Nature of the data set: Compound was tested in vivo for GH-releasing potency against anesthetized female rats. It is filed as functional. In short, it runs like this:
(§1)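 Male or female rats (250 ± 25 g) were anesthetized with pentobarbital ip (50 mg/mL, 1.2 mL/kg). After 15 min, orbital blood was taken, then compound was given as an iv tail-vein bolus (2 mL/kg) and blood sampled again at 10 min. Rat GH was assayed in heparinized plasma. At least five doses, six rats per dose. ED50 by Hill fit; Emax as % of GHRP-6.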

Data set [3] concerns Rattus norvegicus. Nature of the data set: (§2) Tested in vivo for GH-releasing potency against anesthetized male rats. It is filed as functional. The gist of the method: as §1
Data set [4] concerns Rattus norvegicus. Described as §2. It is filed as functional. Details: unit not given here. In short, it runs like this: as §1
Data set [5] relates to Canis familiaris. Nature of the data set: Area under curve was measured after po administration into Beagle dog. It is filed as ADME, organism-based, Canis lupus familiaris. Particulars: in vivo. The gist of the method:
(§3)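 Fasted (overnight) male and female Beagle dogs; dosed po by gavage (2.7 or 1.8 mg/kg) and iv as a hind-leg-vein bolus (0.5 mg/kg), with a 1-week washout between routes. Vehicle was citrate/phosphate buffer, pH 5.0. EDTA blood was drawn from a front-leg vein up to 6 h. Plasma compound was measured by HPLC-UV after solid-phase extraction. AUC(0–6 h); f = AUCpo·doseiv/(AUCiv·dosepo).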

Data set [6] is described as follows: Oral bioavailability in dog (Beagle). It is filed as ADME, organism-based, Canis lupus familiaris. As to conditions: in vivo. The gist of the method:
as §3

The subject of data set [7] is Canis familiaris. Kind of data set: Basal GH release was measured after 0.5 mg/kg iv administration into Beagle dogs. It is filed as functional, Canis lupus familiaris. The gist of the method: (§4)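 Fasted (overnight) Beagle dogs were given compound in citrate/phosphate buffer, pH 5.0, either as a 0.5 mg/kg iv bolus in a hind-leg vein or by po gavage (2.7 or 1.8 mg/kg). Iv and po dosing were separated by a 1-week washout. EDTA blood was drawn from a front-leg vein at intervals up to 6 h. Plasma GH was measured by porcine GH ELISA.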

The test system of data set [8] is Canis familiaris. Kind of data set: Basal GH release was measured after 1.8 mg/kg po administration into Beagle dogs. It is filed as functional, Canis lupus familiaris. In short, it runs like this:
as §4

Data set [9] has as its system Canis familiaris. Kind of data set: Area under curve was measured after iv administration into Beagle dog. It is filed as ADME, organism-based, Canis lupus familiaris. Particulars: in vivo. In short, it runs like this:
as §3

For data set [10], the species on record is Sus scrofa. Nature of the data set: (§5) Compound was tested for GH-releasing potency against female Danish slaughter swine. It is filed as functional. The gist of the method: (§6)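 Swine with jugular catheters received single iv injections in increasing doses (range 0.03–500 nmol/kg), five doses per experiment at 24-h intervals. Vehicle was phosphate/citrate buffer diluted in saline with 0.5% porcine serum albumin. Blood was sampled from 1 h before to 3 h after dosing; pGH by ELISA. Basal-adjusted Cmax was fitted (Hill or Michaelis–Menten) for ED50; six swine.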

The species entered for data set [11] is Sus scrofa. The description is as §5. It is filed as functional, organism-based. In short, it runs like this: as §6
The subject of data set [12] is Rattus norvegicus. Kind of data set: Tested in vivo for GH-releasing potency against anesthetized female rats. It is filed as functional. The gist of the method:
as §1

Data set [13] concerns Canis familiaris. Kind of data set: Basal GH release was measured after 2.7 mg/kg po administration into Beagle dogs. It is filed as functional, Canis lupus familiaris. The gist of the method:
as §4

The mark [14] stands for this setting: Rattus norvegicus, read-out: Emax.

Broadly, the EC50 is the concentration at which the effect is half-maximal. Usually Emax stands for the greatest response seen or fitted, relative to the assay's reference. In the case of `CNC(=O)[C@@H](Cc1ccccc1)N(C)C(=O)[C@@H](Cc1ccc2ccccc2c1)N(C)C(=O)[C@H](Cc1c[nH]cn1)NC(=O)C(C)(C)N`, in the data set listed under Rattus norvegicus [1], it took 3.8 nM to reach a half-maximal effect (EC50) and the Emax amounted to 110%.

`CN(C(=O)[C@H](Cc1c[nH]cn1)NC(=O)C(C)(C)N)[C@H](Cc1ccc2ccccc2c1)C(=O)N(C)[C@H](Cc1ccccc1)C(=O)N[C@@H](CCCCN)C(N)=O`: in the data set on Rattus norvegicus [2], the ED50 is 14 nmol/kg. In the data set listed under Rattus norvegicus [1], this compound returned an EC50 of 1.5 nM and a maximal response (Emax) of 85%.

In the case of `CN(C(=O)[C@@H](Cc1ccc2ccccc2c1)NC(=O)[C@H](Cc1c[nH]cn1)NC(=O)C(C)(C)N)[C@H](Cc1ccccc1)C(=O)N[C@@H](CCCCN)C(N)=O`, in the data set filed under Rattus norvegicus [1], the EC50 is 2 nM and the Emax amounted to 100%. This compound also returned an Emax with Rattus norvegicus [3] of 90%. The compound also gave an ED50 in the data set with Rattus norvegicus [4] of 1.8.

For `CN(C(=O)c1cccc(CN)c1)[C@H](Cc1ccc2ccccc2c1)C(=O)N(C)[C@H](Cc1ccccc1)C(N)=O`, in the data set listed under Rattus norvegicus [1], the EC50 worked out at 115 nM and the maximal response (Emax) worked out at 85%.

As usually defined, the AUC is the area under the concentration-time curve, a measure of exposure. What is called bioavailability is the share of a dose that reaches the circulation, judged against a reference dose that is usually intravenous. Take `CN(C(=O)[C@@H](Cc1ccc2ccccc2c1)NC(=O)c1cccc(CN)c1)[C@H](Cc1ccccc1)C(=O)N[C@@H](CCCCN)C(N)=O`: the results for the AUC with Canis familiaris [5] and with Canis familiaris [9] were 48 ng·h/mL and 137 ng·h/mL, respectively. Moreover, the bioavailability in data set [6] worked out at 10%. For the same compound, in the data set filed under Rattus norvegicus [1], a half-maximal effect (EC50) was put at 0.5 nM. The maximal response (Emax) in the data set filed under Rattus norvegicus [1] turned out to be 80%; in the data set with Rattus norvegicus [3] it was 90%; in the data set listed under Sus scrofa [10] it was 70%. Moreover, the “Basal GH” value with Canis familiaris [7] and in the data set with Canis familiaris [8] was 1.2 ng/mL in each case. Also, the ED50 amounted to 80 in the data set with Rattus norvegicus [4] and 2 nM/kg in the data set filed under Sus scrofa [11].

In the case of `CNCc1cccc(C(=O)N[C@H](Cc2ccc3ccccc3c2)C(=O)N[C@H](Cc2ccccc2)C(=O)N[C@@H](CCCCN)C(N)=O)c1`, the EC50 in the data set filed under Rattus norvegicus [1] is 10 nM. Further, the Emax is 85% in the data set listed under Rattus norvegicus [1] and 30% in the data set with Rattus norvegicus [3]. The compound further had an ED50 in the data set on Rattus norvegicus [4] of 65.

Take `NCCCC[C@H](NC(=O)[C@@H](Cc1ccccc1)NC(=O)[C@@H](Cc1ccc2ccccc2c1)NC(=O)c1ccccc1CN)C(N)=O`: in the data set listed under Rattus norvegicus [1], the EC50 was 85 nM and the Emax came out at 60%.

`CN(C(=O)[C@@H](Cc1ccc2ccccc2c1)N(C)C(=O)c1cccc(CN)c1)[C@@H](CO)Cc1ccccc1` showed an ED50 in the data set on Rattus norvegicus [2] greater than 1000 nmol/kg. In the data set filed under Rattus norvegicus [1], the EC50 turned out to be 265 nM and the maximal response (Emax) turned out to be 75%.

For `NCCCC[C@H](NC(=O)[C@@H](Cc1ccccc1)NC(=O)[C@@H](Cc1ccc2ccccc2c1)NC(=O)c1ccc(CN)cc1)C(N)=O`, in the data set listed under Rattus norvegicus [1], the EC50 worked out at 110 nM and the Emax turned out to be 50%.

On to `CN(C(=O)[C@@H](Cc1ccc2ccccc2c1)NC(=O)c1cccc(CN)c1)[C@H](Cc1ccccc1)C(N)=O`, for which, in the data set with Rattus norvegicus [2], the ED50 is greater than 1000 nmol/kg. For the same compound, in the data set listed under Rattus norvegicus [1], the concentration for a half-maximal effect (EC50) stood at 170 nM and the Emax is 85%.

`CN(C(=O)c1cccc(CN)c1)[C@H](Cc1ccc2ccccc2c1)C(=O)N(C)[C@H](Cc1ccccc1)C(=O)N[C@@H](CCCCN)C(N)=O` displayed an ED50 in the data set with Rattus norvegicus [2] of 146 nmol/kg. In the data set listed under Rattus norvegicus [1], this compound registered an EC50 of 5 nM and an Emax of 80%. In addition, the maximum response (Emax) with Rattus norvegicus [12] (setting [14]) was determined as 100%.

In the case of `CNC(=O)[C@@H](Cc1ccccc1)N(C)C(=O)[C@@H](Cc1ccc2ccccc2c1)N(C)C(=O)c1cccc(CN)c1`, in the data set listed under Rattus norvegicus [1], the midpoint of the response, the EC50, lay at 40 nM and the Emax turned out to be 110%.

`C[C@H](NC(=O)[C@@H](Cc1c[nH]c2ccccc12)NC(=O)[C@@H](N)Cc1c[nH]cn1)C(=O)N[C@@H](Cc1c[nH]c2ccccc12)C(=O)N[C@H](Cc1ccccc1)C(=O)N[C@@H](CCCCN)C(N)=O` (H-H[dW]AW[dF]K-NH2) displayed a half-maximal effective concentration (EC50) in the data set listed under Rattus norvegicus [1] of 2.2 nM. Moreover, the Emax is 100% in the data set listed under Rattus norvegicus [1]; 60% and 100% with Rattus norvegicus [12]; 100% in the data set listed under Sus scrofa [10]. For the same compound, the ED50 in the data set filed under Sus scrofa [10] worked out at 0.0039 µmol/kg.

For the compound `NCCCC[C@H](NC(=O)[C@@H](Cc1ccccc1)NC(=O)[C@@H](Cc1ccc2ccccc2c1)NC(=O)c1cccc(CN)c1)C(N)=O` (H-[3Amb][d2Nal][dF]K-NH2), the Emax in the data set listed under Rattus norvegicus [1] was 85%. The compound further gave an ED50 with Rattus norvegicus [4] greater than 4800.

In the case of `CC(C)(N)C(=O)N[C@@H](Cc1c[nH]cn1)C(=O)N[C@H](Cc1ccc2ccccc2c1)C(=O)N[C@H](Cc1ccccc1)C(=O)N[C@@H](CCCCN)C(N)=O` [IPAMORELIN] (H-[Aib]H[d2Nal][dF]K-NH2), the bioavailability in data set [6] was 4%. Moreover, the EC50 in the data set listed under Rattus norvegicus [1] was determined as 1.3 nM. Besides, the Emax in the data set listed under Rattus norvegicus [1] came out at 85%; in the data set on Rattus norvegicus [3], 120%; in the data set listed under Sus scrofa [10], 88%. The entries for the “Basal GH” value with Canis familiaris [7] and in the data set with Canis familiaris [13] were 1.6 ng/mL and 5.4 ng/mL, respectively. For the same compound, the ED50 in the data set with Rattus norvegicus [4] came out at 85; in the data set listed under Sus scrofa [10], 0.0023 µmol/kg.

Compound `C[C@H](NC(=O)[C@@H](Cc1ccc2ccccc2c1)NC(=O)[C@@H](C)N)C(=O)N[C@@H](Cc1c[nH]c2ccccc12)C(=O)N[C@H](Cc1ccccc1)C(=O)N[C@@H](CCCCN)C(N)=O` [PRALMORELIN] (H-[dA][d2Nal]AW[dF]K-NH2) yielded an EC50 in the data set listed under Rattus norvegicus [1] of 1.8 nM. In addition, the Emax in the data set listed under Rattus norvegicus [1] was 85%; in the data set with Rattus norvegicus [12], 90%; with Rattus norvegicus [12] (setting [14]), 100%; in the data set filed under Sus scrofa [10], 75%. In the data set listed under Sus scrofa [10], this compound displayed an ED50 of 0.0006 µmol/kg.
